Source: ChEMBL document CHEMBL1123617, “Antipsychotic activity of substituted gamma-carbolines” (J Med Chem, 1987)

Assays:
[1] = molecular target: T1, Serotonin 2 (5-HT2) receptor (Rattus norvegicus, UniProt P30994+P08909+P14842); assay: In vitro 5-hydroxytryptamine 2 receptor affinity by using [3H]spiperone as the radioligand in rat cortical tissue; value may range from 165 to 263
Rattus norvegicus [2] = assay: Potential antipsychotic activity was assessed by measuring the ability to block the conditioned avoidance response(CAR) in rats on oral administration; value may range from 11 to 81; type: functional
How it was run: (§1)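 Each session had 60 trials, with a control session before every drug run. Trials with no avoidance response (avoidance block) were summed over rats at each dose and expressed as a percentage of total trials. Control avoidance was set at 100%. The dose giving 50% block (AB50) was fitted by least squares.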

D(2) dopamine receptor [3] = molecular target: T2, D(2) dopamine receptor (Rattus norvegicus, UniProt P61169); assay: In vitro Dopamine receptor D2 affinity by using [3H]spiperone as the radioligand in rat limbic system at 1 uM concentration of compound; value may range from 14 to 22; type: tissue-based
T2 sequence (P61169 whole entry): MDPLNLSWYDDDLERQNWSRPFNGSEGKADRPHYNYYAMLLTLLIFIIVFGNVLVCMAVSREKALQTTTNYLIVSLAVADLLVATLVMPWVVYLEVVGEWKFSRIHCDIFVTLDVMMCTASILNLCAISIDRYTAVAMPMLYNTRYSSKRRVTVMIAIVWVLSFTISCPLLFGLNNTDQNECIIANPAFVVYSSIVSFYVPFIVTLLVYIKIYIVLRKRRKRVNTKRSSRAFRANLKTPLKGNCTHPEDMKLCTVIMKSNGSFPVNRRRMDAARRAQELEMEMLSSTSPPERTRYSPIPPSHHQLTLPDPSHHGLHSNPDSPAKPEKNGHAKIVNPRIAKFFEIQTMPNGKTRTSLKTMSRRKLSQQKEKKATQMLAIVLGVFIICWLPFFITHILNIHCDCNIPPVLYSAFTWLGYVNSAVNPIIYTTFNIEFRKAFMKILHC

[4] = molecular target: D(2) dopamine receptor (Rattus norvegicus) (UniProt P61169); assay: (§2) In vitro Dopamine receptor D2 affinity by using [3H]spiperone as the radioligand in rat limbic system at 1 uM concentration of compound; type: tissue-based
Sequence of D(2) dopamine receptor (Rattus norvegicus) (P61169 whole entry): as above

Rattus norvegicus [5] = assay: Potential antipsychotic activity was assessed by measuring the ability to block the conditioned avoidance response(CAR) in rats on oral administration.; type: functional
Mus musculus [6] = organism: Mus musculus; assay: animal or person; details: ip
Mus musculus [7] = organism: Mus musculus; assay: animal or person; details: ip; remark: listed apart in the source
Rattus norvegicus [8] = assay: Potential antipsychotic activity was assessed by measuring the ability to block the conditioned avoidance response(CAR) in rats on oral administration; insigniificant activity, ip in shelf jump tset; type: functional
D(2) dopamine receptor [9] = molecular target: T2, D(2) dopamine receptor; assay: In vitro Dopamine receptor D2 affinity by using [3H]-Spiperone as the radioligand in rat limbic system at 1 uM concentration of compound; value may range from 4 to 15; type: tissue-based
[10] = molecular target: T1, Serotonin 2 (5-HT2) receptor; assay: In vitro 5-hydroxytryptamine 2 receptor affinity by using [3H]spiperone as the radioligand in rat cortical tissue; value may range from 197 to 341
[11] = molecular target: D(2) dopamine receptor (Rattus norvegicus) (UniProt P61169); assay: In vitro Dopamine receptor D2 affinity by using [3H]spiperone as the radioligand in rat limbic system at 1 uM; type: tissue-based
Rattus norvegicus [12] = assay: Potential antipsychotic activity was assessed by measuring the ability to block the conditioned avoidance response(CAR) in rats on oral administration; value may range from 26 to 51; type: functional; how it was run: as §1
[13] = molecular target: T1, Serotonin 2 (5-HT2) receptor; assay: In vitro 5-hydroxytryptamine 2 receptor affinity by using [3H]spiperone as the radioligand in rat cortical tissue; value may range from 2.4 to 5.3
Rattus norvegicus [14] = assay: Potential antipsychotic activity was assessed by measuring the ability to block the conditioned avoidance response(CAR) in rats on oral administration; value may range from 4 to 10; type: functional; how it was run: as §1
D(2) dopamine receptor [15] = molecular target: T2, D(2) dopamine receptor; assay: as §2; type: tissue-based
[16] = molecular target: D(2) dopamine receptor (Rattus norvegicus) (UniProt P61169); assay: In vitro Dopamine receptor D2 affinity by using [3H]spiperone as the radioligand in rat limbic system at 1 uM concentration of compound at 1 uM; type: tissue-based
[17] = molecular target: T1, Serotonin 2 (5-HT2) receptor; assay: In vitro 5-hydroxytryptamine 2 receptor affinity by using [3H]spiperone as the radioligand in rat cortical tissue; value may range from 6 to 75
D(2) dopamine receptor [18] = molecular target: T2, D(2) dopamine receptor; assay: In vitro Dopamine receptor D2 affinity by using [3H]spiperone as the radioligand in rat limbic system at 1 uM concentration of compound; value may range from 3 to 10; type: tissue-based
Rattus norvegicus [19] = assay: Potential antipsychotic activity was assessed by measuring the ability to block the conditioned avoidance response(CAR) in rats on oral administration; value may range from 8 to 35; type: functional; how it was run: as §1
[20] = molecular target: T1, Serotonin 2 (5-HT2) receptor; assay: In vitro 5-hydroxytryptamine 2 receptor affinity by using [3H]spiperone as the radioligand in rat cortical tissue.; value may range from 76 to 299
Mus musculus [21] = assay: Ability to inhibit apomorphine (APO) induced climbing behavior in mice by intraperitoneal administration of compound; value may range from 1 to 13; type: functional; details: ip
How it was run: (§3)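 Male CF-1 mice (20–25 g), acclimated at least 3 days, were given compound ip in 0.25% Tween 80 at 1, 10, 30 and 60 mg/kg (six mice per dose), alongside a concurrent vehicle group. Apomorphine 1 mg/kg sc was given 30 min later. Scoring at 5 min: stereotypy (sniffing-licking-gnawing) 0/1; climbing 0–2.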

Mus musculus [22] = assay: Ability to inhibit apomorphine (APO) induced stereotyped behavior in mice by intraperitoneal administration of compound; value may range from 7 to 18; type: functional; details: ip; how it was run: as §3
Rattus norvegicus [23] = assay: Potential antipsychotic activity was assessed by measuring the ability to block the conditioned avoidance response(CAR) in rats on oral administration; value may range from 10 to 31; type: functional; how it was run: as §1
D(2) dopamine receptor [24] = molecular target: T2, D(2) dopamine receptor; assay: In vitro Dopamine receptor D2 affinity by using [3H]spiperone as the radioligand in rat limbic system at 1 uM concentration of compound; value may range from 84 to 130; type: tissue-based
D(2) dopamine receptor [25] = molecular target: T2, D(2) dopamine receptor; assay: In vitro Dopamine receptor D2 affinity by using [3H]spiperone as the radioligand in rat limbic system at 1 uM concentration of compound; value may range from 72 to 141; type: tissue-based
Rattus norvegicus [26] = assay: Potential antipsychotic activity was assessed by measuring the ability to block the conditioned avoidance response(CAR) in rats on oral administration; indicates insignificant activity; type: functional
[27] = molecular target: T1, Serotonin 2 (5-HT2) receptor; assay: In vitro 5-hydroxytryptamine 2 receptor affinity by using [3H]-Spiperone as the radioligand in rat cortical tissue; value may range from 12 to 66
D(2) dopamine receptor [28] = molecular target: T2, D(2) dopamine receptor; assay: In vitro Dopamine receptor D2 affinity by using [3H]spiperone as the radioligand in rat limbic system at 1 uM concentration of compound; value may range from […]; type: tissue-based
Mus musculus [29] = assay: Ability to inhibit apomorphine (APO) induced climbing behavior in mice by intraperitoneal administration of compound.; value may range from 1 to 23; type: functional; details: ip
Mus musculus [30] = assay: Ability to inhibit apomorphine (APO) induced stereotyped behavior in mice by intraperitoneal administration of compound; value may range from 22 to 31; type: functional; details: ip
Rattus norvegicus [31] = assay: Potential antipsychotic activity was assessed by measuring the ability to block the conditioned avoidance response(CAR) in rats on oral administration; type: functional
[32] = molecular target: T1, Serotonin 2 (5-HT2) receptor; assay: In vitro 5-hydroxytryptamine 2 receptor affinity by using [3H]spiperone as the radioligand in rat cortical tissue.; value may range from 140 to 980
Rattus norvegicus [33] = assay: Potential antipsychotic activity was assessed by measuring the ability to block the conditioned avoidance response(CAR) in rats on oral administration; value may range from 10 to 34; type: functional; how it was run: as §1
D(2) dopamine receptor [34] = molecular target: T2, D(2) dopamine receptor; assay: In vitro Dopamine receptor D2 affinity by using [3H]spiperone as the radioligand in rat limbic system at 1 uM concentration of compound; value may range from 0.7 to 1.5; type: tissue-based
[35] = molecular target: T1, Serotonin 2 (5-HT2) receptor; assay: In vitro 5-hydroxytryptamine 2 receptor affinity by using [3H]spiperone as the radioligand in rat cortical tissue.
Rattus norvegicus [36] = assay: Potential antipsychotic activity was assessed by measuring the ability to block the conditioned avoidance response(CAR) in rats on oral administration; value may range from 30 to 62; type: functional; how it was run: as §1
D(2) dopamine receptor [37] = molecular target: T2, D(2) dopamine receptor; assay: In vitro Dopamine receptor D2 affinity by using [3H]spiperone as the radioligand in rat limbic system at 1 uM concentration of compound; value may range from 39 to 78; type: tissue-based
D(2) dopamine receptor [38] = molecular target: T2, D(2) dopamine receptor; assay: In vitro Dopamine receptor D2 affinity by using [3H]spiperone as the radioligand in rat limbic system at 1 uM concentration of compound; value may range from 1 to 2; type: tissue-based
[39] = molecular target: T1, Serotonin 2 (5-HT2) receptor; assay: In vitro 5-hydroxytryptamine 2 receptor affinity by using [3H]spiperone as the radioligand in rat cortical tissue; value may range from 23 to 187
Rattus norvegicus [40] = assay: Potential antipsychotic activity was assessed by measuring the ability to block the conditioned avoidance response(CAR) in rats on oral administration; value may range from 6 to 63; type: functional; how it was run: as §1
D(2) dopamine receptor [41] = molecular target: T2, D(2) dopamine receptor; assay: In vitro Dopamine receptor D2 affinity by using [3H]spiperone as the radioligand in rat limbic system at 1 uM concentration of compound; value may range from 238 to 401; type: tissue-based
[42] = molecular target: T1, Serotonin 2 (5-HT2) receptor; assay: In vitro 5-hydroxytryptamine 2 receptor affinity by using [3H]spiperone as the radioligand in rat cortical tissue; value may range from 29 to 132
D(2) dopamine receptor [43] = molecular target: T2, D(2) dopamine receptor; assay: In vitro Dopamine receptor D2 affinity by using [3H]spiperone as the radioligand in rat limbic system at 1 uM concentration of compound; value may range from 20 to 130; type: tissue-based
[44] = molecular target: T1, Serotonin 2 (5-HT2) receptor; assay: In vitro 5-hydroxytryptamine 2 receptor affinity by using [3H]spiperone as the radioligand in rat cortical tissue; value may range from 136 to 220

Cl.Fc1ccc2[nH]c3c(c2c1)CN(CCc1ccncc1)CC3 [CARVOTROLINE HYDROCHLORIDE]
Ki [1]: 211 nM
AB50 (Rattus norvegicus [2]): 23 mg/kg

Fc1ccc(C(CCCN2CCc3[nH]c4ccc(F)cc4c3C2)c2ccc(F)cc2)cc1
Ki (D(2) dopamine receptor [3]): 18 nM

c1ccc(CCN2CCc3[nH]c4ccccc4c3C2)nc1
inhibition [4]: 33%

O=C(CCCN1CCC(O)(c2ccc(Cl)cc2)CC1)c1ccc(F)cc1 [HALOPERIDOL]
AB50 (Rattus norvegicus [5]): 0.2 mg/kg
ED50 (Mus musculus [6]): 0.1 mg/kg
ED50 (Mus musculus [7]): 0.1 mg/kg

CC1CN(CCCN2CCc3[nH]c4ccc(Cl)cc4c3C2)CC(C)N1.Cl (configuration not stated)
AB50 (Rattus norvegicus [8]): >40 mg/kg

Fc1ccc(-n2c3c(c4cc(F)ccc42)CN(CCCCc2ccncc2)CC3)cc1
Ki (D(2) dopamine receptor [9]): 7 nM

Cl.c1cncc(CCCN2CCc3[nH]c4ccccc4c3C2)c1
Ki [10]: 252 nM
inhibition [11]: 43%
AB50 (Rattus norvegicus [12]): 33 mg/kg

Cl.Fc1ccc(-n2c3c(c4cc(F)ccc42)CN(CCc2ccccn2)CC3)cc1
Ki [13]: 3.6 nM
AB50 (Rattus norvegicus [14]): 6 mg/kg

Cl.Fc1ccc2[nH]c3c(c2c1)CN(CCc1cnccn1)CC3
Ki (D(2) dopamine receptor [15]): 63 nM
AB50 (Rattus norvegicus [5]): >40 mg/kg

Cl.c1ccc2c3c([nH]c2c1)CCN(CCCCc1ccncc1)C3
inhibition [16]: 41%
AB50 (Rattus norvegicus [5]): >20 mg/kg

Cl.Fc1ccc(-n2c3c(c4cc(F)ccc42)CN(CCc2cnccn2)CC3)cc1
Ki [17]: 23 nM
Ki (D(2) dopamine receptor [18]): 5 nM
AB50 (Rattus norvegicus [19]): 16 mg/kg

Cl.Fc1ccc2[nH]c3c(c2c1)CN(CCCc1cccnc1)CC3 [GEVOTROLINE HYDROCHLORIDE]
Ki [20]: 136 nM
ED50 (Mus musculus [21]): 4 mg/kg
ED50 (Mus musculus [22]): 11 mg/kg
AB50 (Rattus norvegicus [23]): 14 mg/kg
Ki (D(2) dopamine receptor [24]): 104 nM

Cl.Clc1ccc2[nH]c3c(c2c1)CN(CCc1ccc2ccccc2n1)CC3
AB50 (Rattus norvegicus [5]): >40 mg/kg

Cl.Clc1ccc2[nH]c3c(c2c1)CN(CCc1ccccn1)CC3
Ki (D(2) dopamine receptor [25]): 103 nM
AB50 (Rattus norvegicus [26]): >40 mg/kg

Cl.Clc1ccc2[nH]c3c(c2c1)CN(CCCc1cccnc1)CC3
Ki [27]: 28 nM
Ki (D(2) dopamine receptor [28]): 126 nM
AB50 (Rattus norvegicus [5]): >40 mg/kg

CN1CCN(C2=Nc3cc(Cl)ccc3Nc3ccccc32)CC1 [CLOZAPINE]
ED50 (Mus musculus [29]): 5 mg/kg
ED50 (Mus musculus [30]): 26 mg/kg
AB50 (Rattus norvegicus [31]): 11 mg/kg

Cl.Fc1ccc2[nH]c3c(c2c1)CN(CCCCc1ccncc1)CC3
Ki [32]: 480 nM
AB50 (Rattus norvegicus [33]): 15 mg/kg

Cl.Fc1ccc(-n2c3c(c4cc(F)ccc42)CN(CCc2ccc4ccccc4n2)CC3)cc1
Ki (D(2) dopamine receptor [34]): 1 nM
AB50 (Rattus norvegicus [5]): 40 mg/kg

C[C@@H]1CN(CCCn2c3ccccc3c3ccccc32)C[C@H](C)N1 [RIMCAZOLE]
IC50 [35]: > 0.00005 M
AB50 (Rattus norvegicus [36]): 39 mg/kg

Cl.Clc1ccc2[nH]c3c(c2c1)CN(CCCN1CCN(c2ncccn2)CC1)CC3
Ki (D(2) dopamine receptor [37]): 55 nM
AB50 (Rattus norvegicus [5]): >40 mg/kg

Fc1ccc(-n2c3c(c4cc(F)ccc42)CN(CCCCc2ccnc4ccccc24)CC3)cc1
Ki (D(2) dopamine receptor [38]): 1 nM

Cl.Fc1ccc(-n2c3c(c4cc(F)ccc42)CN(CCc2ccncc2)CC3)cc1
Ki [39]: 55 nM
AB50 (Rattus norvegicus [40]): 16 mg/kg

c1ccc2nc(CCN3CCc4[nH]c5ccccc5c4C3)ccc2c1
Ki (D(2) dopamine receptor [41]): 331 nM

Cl.Clc1ccc2[nH]c3c(c2c1)CN(CCCCc1ccncc1)CC3
Ki [42]: 60 nM
AB50 (Rattus norvegicus [31]): 36 mg/kg

c1cnc(N2CCN(CCCN3CCc4[nH]c5ccccc5c4C3)CC2)nc1
Ki (D(2) dopamine receptor [43]): 60 nM

Cl.Fc1ccc2[nH]c3c(c2c1)CN(CCc1ccccn1)CC3
AB50 (Rattus norvegicus [31]): 38 mg/kg
Ki [44]: 173 nM
